This note sets out measurements from ChEMBL document CHEMBL1141297, “Bioactive p-terphenyl derivatives from a Cordyceps-colonizing isolate of Gliocladium sp” (J Nat Prod, 2007).

Values after ≈ are worked out from the molar mass of the structure shown. Active and inactive are the calls of the source. No cut-off for these calls is given here. A value given as a limit tells only on which side of the number the result lay.

The test system of assay [1] is Staphylococcus aureus. Nature of the assay: Antimicrobial activity against Staphylococcus aureus ATCC 6538 at 100 ug/disk after 48 hrs. The assay is classed as functional. The settings on record: ATCC 6538, 48 h, read-out: IZ.
Assay [2] relates to Staphylococcus aureus. In words: Antimicrobial activity against Staphylococcus aureus ATCC 6538 after 24 hrs by broth dilution assay. The assay is classed as functional. The settings on record: ATCC 6538, 24 h.
The subject of a further assay is Streptococcus mutans. In words: Antimicrobial activity against Streptococcus mutans ATCC 25175 at 100 ug/disk after 24 hrs. Format: functional, organism-based. In short, it runs like this:
(§1)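 Bacteria were grown on Mueller-Hinton agar. 6 mm paper disks carrying 100 µg compound were placed on the agar surface and plates were incubated at 37 °C for 24 h. The read-out was the presence and diameter of the inhibition zone, with a ciprofloxacin disk (100 µg) as reference.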

For another assay, the system named is Enterococcus faecalis. In words: Antimicrobial activity against Enterococcus faecalis ATCC 19433 at 100 ug/disk after 24 hrs. The assay is classed as functional, organism-based. In short, it runs like this: as §1
The next assay has as its system Micrococcus luteus. Nature of the assay: Antimicrobial activity against Sarcina lutea CMCC B28001 at 100 ug/disk after 24 hrs. Format: functional, organism-based. A digest of the protocol:
as §1

Another assay relates to HeLa. In words: Growth inhibition of human HeLa cells after 4 hrs by MTT assay. The assay is classed as functional, cell-based. A digest of the protocol:
(§2)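 MTT viability: 10⁴ cells/well attached overnight, then exposed to serial dilutions (from a 10 mg/mL DMSO stock) in medium, with 0.2% DMSO vehicle, for 4 h at 37 °C, 5% CO₂. Medium was then changed to fresh DMEM, followed by MTT (0.5 mg/mL) for 3 h at 37 °C in the dark. Formazan was dissolved in DMSO and read at 540 nm to give IC50.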

In another assay the test system is HCT-116. Nature of the assay: Growth inhibition of human HCT116 cells after 4 hrs by MTT assay. Format: functional, cell-based. The settings on record: HCT-116, 4 h. A digest of the protocol: as §2
Another assay has as its system Geotrichum candidum. In words: Antifungal activity against Geotrichum candidum AS2.498 at 100 ug/disk after 48 hrs.
For the next assay, the system named is Candida albicans. In words: Antifungal activity against Candida albicans ATCC 10231 at 100 ug/disk after 48 hrs.
In a further assay the test system is Aspergillus fumigatus. In words: Antifungal activity against Aspergillus fumigatus ATCC 10894 at 100 ug/disk after 48 hrs.

For `COC1=C(c2ccc(OC)cc2)C(=O)[C@H](O)[C@@](O)(c2ccc(OC)cc2)C1` [GLIOCLADININ A], in the assay on Staphylococcus aureus [1], the zone of inhibition at 100 µg/disc was determined as 15 mm. Also, the MIC with Staphylococcus aureus [2] is 270 µM (≈ 100 µg/mL). For the same molecule, the result in the assay on Streptococcus mutans, in the assay on Enterococcus faecalis, with Micrococcus luteus, with Geotrichum candidum, with Candida albicans and in the assay on Aspergillus fumigatus was inactive. The IC50 is 54 µM in the assay on HeLa and > 270 µM in the assay on HCT-116.

Take `O=C(O)c1cn(C2CC2)c2cc(N3CCNCC3)c(F)cc2c1=O` [CIPROFLOXACIN]: the zone of inhibition at 100 µg/disc in the assay on Staphylococcus aureus [1] is 35 mm.

Take `COc1ccc(-c2cc(O)c(-c3ccc(OC)cc3)c(O)c2O[C@@H]2O[C@H](CO)[C@@H](O)[C@H](O)[C@H]2O)cc1` [GLIOCLADININ B]: in the assay on Staphylococcus aureus [1], the zone of inhibition at 100 µg/disc was 20 mm. 130 µM (≈ 65.1 µg/mL) was the least that counted as inhibitory with Staphylococcus aureus [2] (MIC). The result in the assay with Streptococcus mutans, in the assay with Enterococcus faecalis, with Micrococcus luteus, in the assay on Geotrichum candidum, in the assay with Candida albicans and in the assay with Aspergillus fumigatus was inactive. In addition, the IC50 was 40 µM in the assay with HeLa and 80 µM in the assay with HCT-116.

One may read the MIC as the lowest concentration found to suppress growth. The low end stands for greater potency, the high end for weaker potency. The IC50 is the concentration that gives 50% inhibition. The low end stands for greater potency in that assay, the high end for weaker potency in that assay.
